Ten molecules from ChEMBL document CHEMBL3044643, “Chemical composition and antifungal activity of Arnica longifolia, Aster hesperius, and Chrysothamnus nauseosus essential oils” (2007) can be followed below.

Active and inactive are the calls of the source. No cut-off for these calls is given here.

Test [1] concerns Colletotrichum gloeosporioides. Briefly: Antifungal activity against Colletotrichum gloeosporioides assessed as size of growth inhibitory zone at concentration of 2 mM in volume of 4 ul of acetone measured after 4 days by TLC based direct bioautography assay. In kind it is functional. The method in brief:
(§1)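 Direct TLC bioautography on silica plates, dose–response from 2 to 12 µL of a 2 mM solution spotted per plate. Benomyl, cyprodinil, azoxystrobin and captan served as standards at 2 µL of 2 mM in ethanol. Inhibitory zone size was measured 4 days after treatment. Experiments were repeated multiple times, and mean zones were compared by ANOVA with Fisher's protected LSD (P 0.05).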

Test [2] deals with Colletotrichum fragariae. The experiment in a line: Antifungal activity against Colletotrichum fragariae assessed as size of growth inhibitory zone at concentration of 2 mM in volume of 10 ul of acetone measured after 4 days by TLC based direct bioautography assay. In kind it is functional. The method in brief: as §1
The test system of test [3] is Colletotrichum fragariae. The experiment in a line: Antifungal activity against Colletotrichum fragariae assessed as size of growth inhibitory zone at concentration of 2 mM in volume of 8 ul of acetone measured after 4 days by TLC based direct bioautography assay. It counts as functional. The procedure, abridged:
as §1

The subject of test [4] is Colletotrichum gloeosporioides. Briefly: Antifungal activity against Colletotrichum gloeosporioides assessed as size of growth inhibitory zone at concentration of 2 mM in volume of 6 ul of acetone measured after 4 days by TLC based direct bioautography assay. In kind it is functional. The method in brief: as §1
Test [5] deals with Colletotrichum gloeosporioides. Briefly: Antifungal activity against Colletotrichum gloeosporioides assessed as growth inhibition at 0.3 to 30 uM after 72 hr by 96-well microdilution broth assay. In kind it is functional, organism-based. The procedure, abridged:
(§2)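 96-well microdilution broth dose–response. Final treatment concentrations were 0.3, 3.0 and 30.0 µM, alongside an azoxystrobin fungicide standard. Plates were lidded and incubated in a growth chamber, and growth was read as absorbance at 620 nm. Each concentration was run in duplicate, with three independent experiments. Results are reported as mean growth inhibition with standard errors for each fungus and dose.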
For orientation: Dilution methods test growth across graded concentrations, often in twofold steps.

In test [6] the test system is Colletotrichum acutatum. Briefly: Antifungal activity against Colletotrichum acutatum assessed as size of growth inhibitory zone at concentration of 2 mM in volume of 4 ul of acetone measured after 4 days by TLC based direct bioautography assay. In kind it is functional. The procedure, abridged: as §1
For test [7], the system named is Colletotrichum fragariae. Briefly: Antifungal activity against Colletotrichum fragariae assessed as size of growth inhibitory zone at concentration of 2 mM in volume of 4 ul of acetone measured after 4 days by TLC based direct bioautography assay. It counts as functional. The procedure, abridged: as §1
The test system of test [8] is Colletotrichum fragariae. Briefly: Antifungal activity against Colletotrichum fragariae assessed as size of growth inhibitory zone at concentration of 2 mM in volume of 2 ul of acetone measured after 4 days by TLC based direct bioautography assay. It counts as functional. The procedure, abridged:
as §1

Test [9] concerns Colletotrichum fragariae. The experiment in a line: Antifungal activity against Colletotrichum fragariae assessed as size of growth inhibitory zone at concentration of 2 mM in volume of 12 ul of acetone measured after 4 days by TLC based direct bioautography assay. In kind it is functional. The procedure, abridged: as §1
The subject of test [10] is Colletotrichum acutatum. The experiment in a line: Antifungal activity against Colletotrichum acutatum assessed as size of growth inhibitory zone at concentration of 2 mM in volume of 12 ul of acetone measured after 4 days by TLC based direct bioautography assay. In kind it is functional. The procedure, abridged: as §1
Test [11] deals with Colletotrichum gloeosporioides. Briefly: Antifungal activity against Colletotrichum gloeosporioides assessed as size of growth inhibitory zone at concentration of 2 mM in volume of 12 ul of acetone measured after 4 days by TLC based direct bioautography assay. In kind it is functional. The procedure, abridged:
as §1

Test [12] relates to Colletotrichum fragariae. Briefly: Antifungal activity against Colletotrichum fragariae assessed as size of growth inhibitory zone at concentration of 2 mM in volume of 6 ul of acetone measured after 4 days by TLC based direct bioautography assay. It counts as functional. The procedure, abridged: as §1
Test [13] deals with Botrytis cinerea. Briefly: Antifungal activity against Botryotinia fuckeliana assessed as growth inhibition at 0.3 uM after 72 hr by 96-well microdilution broth assay. In kind it is functional. The following applies: read-out: GI. The method in brief: as §2
For test [14], the system named is Colletotrichum gloeosporioides. The experiment in a line: Antifungal activity against Colletotrichum gloeosporioides assessed as size of growth inhibitory zone at concentration of 2 mM in volume of 8 ul of acetone measured after 4 days by TLC based direct bioautography assay. In kind it is functional. The procedure, abridged:
as §1

The test system of test [15] is Colletotrichum fragariae. Briefly: Antifungal activity against Colletotrichum fragariae assessed as growth inhibition at 0.3 to 30 uM after 72 hr by 96-well microdilution broth assay. It counts as functional, organism-based. The method in brief: as §2
Test [16] has as its system Colletotrichum acutatum. The experiment in a line: Antifungal activity against Colletotrichum acutatum assessed as size of growth inhibitory zone at concentration of 2 mM in volume of 10 ul of acetone measured after 4 days by TLC based direct bioautography assay. It counts as functional. The method in brief: as §1
The test system of test [17] is Botrytis cinerea. Briefly: Antifungal activity against Botryotinia fuckeliana assessed as growth inhibition at 3.0 uM after 72 hr by 96-well microdilution broth assay. In kind it is functional. As to conditions: read-out: GI. The procedure, abridged:
as §2

In test [18] the test system is Colletotrichum acutatum. Briefly: Antifungal activity against Colletotrichum acutatum assessed as size of growth inhibitory zone at concentration of 2 mM in volume of 8 ul of acetone measured after 4 days by TLC based direct bioautography assay. In kind it is functional. The method in brief:
as §1

In a further test the test system is Phomopsis obscurans. Briefly: Antifungal activity against Phomopsis obscurans assessed as growth inhibition at 0.3 to 30 uM after 72 hr by 96-well microdilution broth assay. As to conditions: Paraphomopsis obscurans. In kind it is functional, organism-based. The method in brief: as §2
Test [19] has as its system Colletotrichum acutatum. The experiment in a line: Antifungal activity against Colletotrichum acutatum assessed as size of growth inhibitory zone at concentration of 2 mM in volume of 2 ul of acetone measured after 4 days by TLC based direct bioautography assay. In kind it is functional. The method in brief:
as §1

For test [20], the system named is Colletotrichum gloeosporioides. Briefly: Antifungal activity against Colletotrichum gloeosporioides assessed as size of growth inhibitory zone at concentration of 2 mM in volume of 10 ul of acetone measured after 4 days by TLC based direct bioautography assay. It counts as functional. The method in brief: as §1
The test system of the next test is Fusarium oxysporum. Briefly: Antifungal activity against Fusarium oxysporum assessed as growth inhibition at 0.3 to 30 uM after 72 hr by 96-well microdilution broth assay. In kind it is functional, organism-based. The procedure, abridged:
as §2

In test [21] the test system is Colletotrichum acutatum. Briefly: Antifungal activity against Colletotrichum acutatum assessed as growth inhibition at 0.3 to 30 uM after 72 hr by 96-well microdilution broth assay. It counts as functional, organism-based. The method in brief: as §2
Test [22] deals with Colletotrichum acutatum. Briefly: Antifungal activity against Colletotrichum acutatum assessed as size of growth inhibitory zone at concentration of 2 mM in volume of 6 ul of acetone measured after 4 days by TLC based direct bioautography assay. It counts as functional. The method in brief:
as §1

In test [23] the test system is Colletotrichum gloeosporioides. The experiment in a line: Antifungal activity against Colletotrichum gloeosporioides assessed as size of growth inhibitory zone at concentration of 2 mM in volume of 2 ul of acetone measured after 4 days by TLC based direct bioautography assay. It counts as functional. The method in brief: as §1
Test [24] deals with Colletotrichum fragariae. The experiment in a line: Antifungal activity against Colletotrichum fragariae assessed as size of growth inhibitory zone at concentration of 2 mM in volume of 2 ul of EtOH measured after 4 days by TLC based direct bioautography assay. In kind it is functional. The method in brief:
(§3)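 Direct TLC bioautography on silica plates against Colletotrichum species. Technical-grade fungicide standards (without formulation) were spotted at 2 µL of 2 mM in 95% ethanol. Inhibitory zone size was read 4 days after treatment. Diffuse zones were taken to mark suppressive activity. Values are means and standard deviations of zone size, with means separated by ANOVA and Fisher's protected LSD (P = 0.05).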

In test [25] the test system is Colletotrichum gloeosporioides. Briefly: Antifungal activity against Colletotrichum gloeosporioides assessed as diffuse inhibitory zone at concentration of 2 mM in volume of 2 ul of EtOH measured after 4 days by TLC based direct bioautography assay. It counts as functional, organism-based. The procedure, abridged: as §3
Test [26] deals with Colletotrichum acutatum. Briefly: Antifungal activity against Colletotrichum acutatum assessed as diffuse inhibitory zone at concentration of 2 mM in volume of 2 ul of EtOH measured after 4 days by TLC based direct bioautography assay. It counts as functional, organism-based. The procedure, abridged:
as §3

The test system of test [27] is Colletotrichum gloeosporioides. Briefly: Antifungal activity against Colletotrichum gloeosporioides assessed as size of growth inhibitory zone at concentration of 2 mM in volume of 2 ul of EtOH measured after 4 days by TLC based direct bioautography assay. It counts as functional. The procedure, abridged:
as §3

Test [28] deals with Colletotrichum acutatum. Briefly: Antifungal activity against Colletotrichum acutatum assessed as size of growth inhibitory zone at concentration of 2 mM in volume of 2 ul of EtOH measured after 4 days by TLC based direct bioautography assay. It counts as functional. The procedure, abridged:
as §3

Test [29] concerns Botrytis cinerea. Briefly: Antifungal activity against Botryotinia fuckeliana assessed as growth inhibition at 30 uM by 96-well microdilution broth assay. The following applies: read-out: GI. In kind it is functional. The procedure, abridged: as §2

In the case of `CC(C)=CCC[C@](C)(O)[C@@H]1CC=C(C)CC1` (relative stereo) [LEVOMENOL], the Activity in test [1] amounted to 5.5 mm; with Colletotrichum fragariae [2], 9.5 mm; with Colletotrichum fragariae [3], 8 mm; in test [4] it was 7.5 mm; in the test on Colletotrichum acutatum [6] it was 8 mm; in the test on Colletotrichum fragariae [7] it was 6.5 mm. For the same molecule, the Activity with Colletotrichum fragariae [8] is on record as 5 mm; in the test with Colletotrichum fragariae [9] it was 11.5 mm; in the test with Colletotrichum acutatum [10], 11 mm; in test [11], 11.5 mm; in the test with Colletotrichum fragariae [12], 7 mm; in [14] it was 8 mm. For the same molecule, the Activity is 9.5 mm in the test on Colletotrichum acutatum [16]; 7.5 mm in the test on Colletotrichum acutatum [18]; 5.5 mm in the test with Colletotrichum acutatum [19]; 9 mm in test [20]; 7.5 mm in the test on Colletotrichum acutatum [22]; 5 mm in test [23]. The “growth inhibition (GI)” value (in [5]; with Colletotrichum fragariae [15]; in the test on Phomopsis obscurans; in the test on Fusarium oxysporum; in the test on Colletotrichum acutatum [21]) was “inactive” in each case. For the same molecule, the inhibition of growth at 0.3 µM with Botrytis cinerea [13] is 46.5%. Also, in the test with Botrytis cinerea [17], the inhibition of growth at 3 µM came out at 47.3%.
On to `CO/C=C(/C(=O)OC)c1ccccc1Oc1cc(Oc2ccccc2C#N)ncn1` [AZOXYSTROBIN], for which the Activity in the test on Colletotrichum fragariae [24] is listed as 23 mm. Besides, the inhibition result (in test [25]; in the test with Colletotrichum acutatum [26]) was “Active” in each case.
Turning to `CCCCNC(=O)n1c(NC(=O)OC)nc2ccccc21` [BENOMYL], the Activity in the test with Colletotrichum fragariae [24] was 21.3 mm. Further, the inhibition result (in test [25]; in the test with Colletotrichum acutatum [26]) was “Active” each time.
Take `C=C1CCC[C@]2(C)CC[C@@H](C(C)(C)O)C[C@@H]12` [BETA-EUDESMOL]: the Activity (in test [1]; in the test with Colletotrichum acutatum [6]; in the test on Colletotrichum fragariae [7]) was 0 mm in each case.
As for `C=C1C=CC(C(C)C)CC1` (stereo not drawn) [BETA-PHELLANDRENE], the Activity (in test [1]; with Colletotrichum acutatum [6]; with Colletotrichum fragariae [7]) was 0 mm throughout.
Consider `C=C1CCC2CC1C2(C)C` (stereo not drawn) [BETA-PINENE], for which the Activity (in [1]; in the test with Colletotrichum acutatum [6]; with Colletotrichum fragariae [7]) was 0 mm in each case.
Regarding `O=C1C2CC=CCC2C(=O)N1SC(Cl)(Cl)Cl` (stereo not given) [CAPTAN], the results for the Activity (in test [27]; with Colletotrichum fragariae [24]; with Colletotrichum acutatum [28]) were 18.9 mm, 15 mm and 11.5 mm, respectively.
Take `Cc1ccc(C(C)C)cc1O` [CARVACROL]: the inhibition of growth at 30 µM with Botrytis cinerea [29] stood at 36.9%.
As to `Cc1cc(C2CC2)nc(Nc2ccccc2)n1` [CYPRODINIL], the Activity in the test on Colletotrichum fragariae [24] was determined as 23 mm. Besides, the inhibition entry (in [25]; in the test with Colletotrichum acutatum [26]) was “Active” each time.
With `CCCCCCCCCCCCCCCC(=O)O` [PALMITIC ACID], the Activity (in test [1]; with Colletotrichum acutatum [6]; in the test with Colletotrichum fragariae [7]) was 0 mm throughout.
